INS-1E rescue – rescue of cytokine-induced death in INS-1E beta cells. INS-1E cytokine-induced death, ATP luminescence, 48 h; normalised: neutral wells 0, positive control 100. protection from cytokine-induced ATP loss, % at 10 µM. hit rate 0.1% among 20,000. AID 488910;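 active = mean replicate protection from cytokine-induced ATP loss at least 50% and at least 75% of replicates each reaching 50%; inconclusive = meets only one of the two criteria, mean or replicate share; inactive = fails both the mean and replicate share criteria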
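Assay system – rat INS-1E insulinoma cell line · Quantity – 8000 cells per well · Buffer or medium – RPMI without phenol red, 5% FBS · Schedule – 48 h co-treatment, 10 min post-lysis read · Technique – luminescent ATP assay (CellTiter-Glo)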
YB-1 expr inh – YB-1 expression inhibition | U2OS, qRT-PCR YB-1 vs CDIP delta delta Cp, 16 h; stronger effect = higher value; zero = DMSO, each unit about twofold | delta delta Cp (YB-1 minus CDIP) (test concentration not listed) | hit rate 0.37% among 30,000;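 active = delta delta Cp rounded down to an integer at or above 3, about 3 SD of DMSO wells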;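 note: higher means less YB-1 transcript or more CDIP transcript relative to DMSO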
T cruzi intra – blocks T. cruzi growth inside host cells | hit rate 4.9% among 22,000 | intracellular Trypanosoma cruzi in host cells, plate reader | activity score (inhibition), % at 5.01 µM; in the data active = activity score above about 55%; inconclusive = no clear call, values can overlap the other calls;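 note: parasites and compound incubated about four days before reading; 0% = median of neutral control wells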
Numbers without * were called inactive. This excerpt belongs to a sample that is enriched for hits.

`CCCC1C2C(=O)N(c3ccccc3)C(=O)C2ON1c1ccc(Cl)c(Cl)c1` (centres undefined) gave YB-1 expr inh -0.016.
`CNC[C@@H]1Oc2ccc(NC(=O)CCN3CCOCC3)cc2CC(=O)N([C@H](C)CO)C[C@H]1C` gave INS-1E rescue 4, YB-1 expr inh 9.5* and T cruzi intra -6.
COC(=O)C[C@H]1C(C)(C)C(=O)[C@@H]2C[C@@]3(O)C4=CC(=O)O[C@@H](c5ccoc5)[C@]4(C)CCC3[C@@]1(C)C2=O (some centres undefined) was read as YB-1 expr inh 0.12.
Screening C[C@@H]1CCCCO[C@H](CN(C)C(=O)Nc2ccc(F)cc2)[C@@H](C)CN([C@H](C)CO)C(=O)c2cc(NC(=O)Nc3ccc(C(F)(F)F)cc3)ccc2O1 returned INS-1E rescue -32, YB-1 expr inh -0.1 and T cruzi intra 62*.
Screening C[C@@H]1CCCCO[C@H](CN(C)S(=O)(=O)c2ccc(Cl)cc2)[C@@H](C)CN([C@H](C)CO)C(=O)c2cc(NS(=O)(=O)c3ccc(Cl)cc3)ccc2O1 returned INS-1E rescue -6, YB-1 expr inh -0.03 and T cruzi intra 28.
`C[C@H](CO)N1C[C@H](C)[C@H](CN(C)Cc2ccc(Oc3ccccc3)cc2)Oc2c(NC(=O)Nc3ccc(C(F)(F)F)cc3)cccc2C1=O` gave INS-1E rescue -111, YB-1 expr inh 0.25 and T cruzi intra 62*.
`COc1ccc(C#Cc2cnc3c(c2)C(=O)N([C@H](C)CO)C[C@H](C)[C@H](CN(C)S(=O)(=O)c2ccccc2)O3)cc1OC` gave YB-1 expr inh 0.078 and T cruzi intra 37.
`C[C@H]1CN([C@@H](C)CO)C(=O)Cc2cc(NC(=O)Nc3ccc(F)cc3)ccc2O[C@@H]1CN(C)Cc1ccc(Oc2ccccc2)cc1` gave INS-1E rescue -25, YB-1 expr inh 0.47 and T cruzi intra 70*.
For C[C@@H]1CCCCO[C@@H](CN(C)S(=O)(=O)c2ccccc2)[C@@H](C)CN([C@H](C)CO)C(=O)c2cc(NC(=O)Nc3ccc(C(F)(F)F)cc3)ccc2O1 the results were INS-1E rescue -13, YB-1 expr inh -0.44 and T cruzi intra 69*.
`C[C@@H]1CN([C@@H](C)CO)C(=O)c2cccc(NC(=O)c3nc4ccccc4s3)c2O[C@H]1CN(C)C(=O)Nc1ccc(F)cc1` gave INS-1E rescue 1, YB-1 expr inh 0.25 and T cruzi intra -2.
Screening N#Cc1c(-c2ccccc2)n2c(-c3ccccc3)nn(-c3ccccc3)c2nc1=O returned YB-1 expr inh 0.11.
`CC1CC[C@]2(C(=O)O)CC[C@]3(C(=O)O)C(=CCC4[C@@]5(C)CC[C@H](OC6OC(C)C(O)C(OC7OC(CO)C(O)C(O)C7O)C6O)C(C)(C)C5CC[C@]43C)C2C1C` (some centres undefined) gave YB-1 expr inh -0.24.
CC1N=C(SCC#N)N2C(C)N=C(SCC#N)N12 (centres undefined) was read as YB-1 expr inh -0.051.
`C[C@@H]1CN([C@@H](C)CO)C(=O)c2cc(NC(=O)Nc3cccc4ccccc34)ccc2O[C@@H]1CN(C)Cc1ccc(Cl)c(Cl)c1` gave YB-1 expr inh 0.19 and T cruzi intra 52.
Screening Cn1c(=O)c2ccccc2[s+]1-c1cccc2cccc(C(=O)O)c12 (centres undefined) returned YB-1 expr inh 0.033.
C[C@@H]1CN([C@@H](C)CO)C(=O)c2cc(NC(=O)Nc3ccc(C(F)(F)F)cc3)ccc2O[C@H]1CN(C)S(=O)(=O)c1ccc(F)cc1 was read as INS-1E rescue 1, YB-1 expr inh 0.37 and T cruzi intra 32.
For COc1cc(CC(C)C(C)Cc2ccc(O)c(OC)c2)ccc1O (centres undefined) the results were YB-1 expr inh 1.3.
`CCOC(=O)c1sc(SCc2c(Cl)cccc2Cl)c(S(=O)(=O)C(C)C)c1N` gave YB-1 expr inh 0.25.
`C[C@H](CO)N1C[C@H](C)[C@H](CN(C)C(=O)Nc2cccc3ccccc23)Oc2ncc(-c3cccc(C(F)(F)F)c3)cc2C1=O` gave YB-1 expr inh 0.47 and T cruzi intra 62*.
For Cn1c(O)c(C=Nc2cccc(Cl)c2)c2ccccc21 the results were YB-1 expr inh 0.092.
Screening O=C(N/N=C/c1cc(Cl)cc(Cl)c1O)c1ccccc1O returned INS-1E rescue -115, YB-1 expr inh 0.19 and T cruzi intra 73*.
`Cc1noc(C)c1S(=O)(=O)Nc1ccc2c(c1)C(=O)N([C@H](C)CO)C[C@@H](C)[C@@H](CN(C)Cc1ccc(Cl)c(Cl)c1)O2` gave INS-1E rescue -8, YB-1 expr inh -0.044 and T cruzi intra 5.
`Cc1ccc(S(=O)(=O)N(C)C[C@@H]2Oc3ccc(NC(=O)c4ccncc4)cc3C(=O)N([C@H](C)CO)C[C@H]2C)cc1` gave INS-1E rescue 2, YB-1 expr inh -0.15 and T cruzi intra -14.
CC(=O)NC(=O)C1C=C2C=CC=CC2OC1=Nc1ccc(C(F)(F)F)cc1 (centres undefined) was read as YB-1 expr inh 0.41.
For Cc1ccc(S(=O)(=O)Nc2ccc3c(c2)CC(=O)N([C@H](C)CO)C[C@@H](C)[C@@H](CN(C)S(=O)(=O)c2ccc(Cl)cc2)O3)cc1 the results were INS-1E rescue -10, YB-1 expr inh 0.16 and T cruzi intra 66*.
C[C@H](CO)N1C[C@H](C)[C@H](CN(C)S(=O)(=O)c2ccccc2)Oc2ncc(C#Cc3ccccc3)cc2C1=O was read as YB-1 expr inh -0.2 and T cruzi intra 48.
`C[C@@H]1CN([C@@H](C)CO)C(=O)c2cccc(NC(=O)c3nc4ccccc4s3)c2O[C@H]1CN(C)Cc1ccc(-c2ccccc2)cc1` gave INS-1E rescue -32, YB-1 expr inh 0.33 and T cruzi intra 71*.
For C[C@H]1CN([C@@H](C)CO)C(=O)c2cccc(NC(=O)c3ccncc3)c2O[C@@H]1CN(C)C(=O)Nc1cccc2ccccc12 the results were INS-1E rescue 8, YB-1 expr inh 0.41 and T cruzi intra 5.
C[C@H](CO)N1C[C@H](C)[C@H](CN(C)Cc2ccc3c(c2)OCO3)Oc2ccc(NC(=O)CCCCCC(=O)Nc3ccccc3N)cc2C1=O was read as INS-1E rescue 4, YB-1 expr inh 0.4 and T cruzi intra -18.
Screening CC(C)NC(=O)Nc1cccc2c1O[C@@H](CN(C)Cc1ccc(C(=O)Nc3ccccc3N)cc1)[C@@H](C)CN([C@H](C)CO)C2=O returned INS-1E rescue -14, YB-1 expr inh 0.12 and T cruzi intra 31.
For C[C@@H]1CCCCO[C@@H](CN(C)C(=O)CCCN(C)C)[C@@H](C)CN([C@H](C)CO)C(=O)c2cc(NC(=O)c3ccccc3)ccc2O1 the results were INS-1E rescue -2, YB-1 expr inh 9.6* and T cruzi intra -9.
COc1ccc(CN(C)C[C@H]2Oc3ccc(NS(=O)(=O)c4ccc(Cl)cc4)cc3CC(=O)N([C@H](C)CO)C[C@H]2C)cc1 was read as INS-1E rescue -5, YB-1 expr inh -0.24 and T cruzi intra 71*.
Screening Cc1noc(C)c1S(=O)(=O)Nc1ccc2c(c1)C(=O)N([C@@H](C)CO)C[C@H](C)[C@@H](CN(C)Cc1ccc(C(=O)Nc3ccccc3N)cc1)O2 returned INS-1E rescue -14, YB-1 expr inh 0.25 and T cruzi intra 43.
For Cc1ccc(S(=O)(=O)Nc2ccc3c(c2)CC(=O)N([C@H](C)CO)C[C@@H](C)[C@@H](CN(C)S(=O)(=O)c2cccs2)O3)cc1 the results were INS-1E rescue -10, YB-1 expr inh 0.16 and T cruzi intra 68*.
C/C=C1\C(O[C@@H]2O[C@H](CO[C@@H]3O[C@H](CO)[C@@H](O)[C@H](O)[C@H]3O)[C@@H](O)[C@H](O)[C@H]2O)OC=C(C(=O)OC)C1CC(=O)OCCc1ccc(O)cc1 (some centres undefined) was read as YB-1 expr inh -0.44.
